Where two headings read alike, the source gives them in different places.
Legend:
[1] = Part II urinary recovery of ZYAN1; type: in vivo, human; details: urine
Method in brief: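 Urine collected pre-dose and over 0–12, 12–24, 24–36 and 36–48 h: after the single dose (10–300 mg, part I) or after each alternate-day dose on Days 1, 3 and 5 (part II). Total volume recorded; 5 mL aliquots stored at –80 ± 10 °C. Acetonitrile precipitation and LC-MS/MS with analog internal standard, urine calibration 2–5000 ng/mL, LLOQ 2 ng/mL. Amount and percentage of dose recovered calculated.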

[2] = beagle dogs, oral route; cited from earlier work
[3] = rats, oral route; cited from earlier work
[4] = after oral dosing across the species tested; cited from earlier work
[5] = mice, oral route; cited from earlier work
[6] = tested on: serum erythropoietin (EPO), hemoglobin, hematocrit, reticulocyte count; assay: Part I pharmacodynamics; type: in vivo, human; details: for mean serum EPO C max: placebo 9.6 mIU/L
Method in brief: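 Serum EPO, hemoglobin, hematocrit and reticulocyte count were measured in blood taken before and after oral dosing. Regimens: part I single fasted doses 10–300 mg vs placebo; part II 100–300 mg on Days 1, 3, 5 vs placebo; part III single 150 mg, fasted vs fed, men and women. EPO expressed baseline-corrected. Post-dose vs baseline compared by paired two-sided t test, α = 0.05.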

PHD enzyme = details: read-out: concentration of drug producing 50% inhibition [IC50]; HepG2 cells, HIF stabilization; cited from earlier work
cytochrome P450 (CYP) = details: cited from earlier work
hemoglobin levels = details: cited from earlier work
serum EPO levels = details: acute pharmacodynamic animal model; cited from earlier work
[7] = dogs, cited from earlier work
[8] = cited from earlier work
[9] = Part II safety assessment; type: in vivo, human
Method in brief: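 Safety monitored under ICH-GCP in each part (single 10–300 mg; alternate-day 100–300 mg; 150 mg fasted/fed crossover). Assessments: adverse events coded with MedDRA version 18.0, clinical examinations, frequent vital signs, 12-lead ECGs, clinical laboratory tests, and continuous ECG for 24 h post-dose in parts I and II. Post-dose vs baseline compared by paired two-sided t test, α = 0.05.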

SMILES: O=C(O)CNC(=O)c1c(O)c2ccccc2n(OCC2CC2)c1=O [ZYAN1]
- Amount recovered [mean ± SD] ([1]; 100 mg, Day 1): 50.13 ± 14.99 mg
- Percentage recovered [mean ± SD] ([1]; 100 mg, Day 1): 50.132 ± 14.998%
- Amount recovered [mean ± SD] ([1]; 100 mg, Day 3): 41.00 ± 11.07 mg
- Percentage recovered [mean ± SD] ([1]; 100 mg, Day 3): 41.001 ± 11.071%
- Amount recovered [mean ± SD] ([1]; 100 mg, Day 5): 50.14 ± 12.16 mg
- Percentage recovered [mean ± SD] ([1]; 100 mg, Day 5): 50.137 ± 12.160%
- Amount recovered [mean ± SD] ([1]; 150 mg, Day 1): 52.77 ± 6.85 mg
- Percentage recovered [mean ± SD] ([1]; 150 mg, Day 1): 35.178 ± 4.566%
- Amount recovered [mean ± SD] ([1]; 150 mg, Day 3): 54.64 ± 13.35 mg
- Percentage recovered [mean ± SD] ([1]; 150 mg, Day 3): 36.427 ± 8.900%
- Amount recovered [mean ± SD] ([1]; 150 mg, Day 5): 44.23 ± 8.18 mg
- Percentage recovered [mean ± SD] ([1]; 150 mg, Day 5): 29.488 ± 5.453%
- Amount recovered [mean ± SD] ([1]; 200 mg, Day 1): 64.95 ± 25.50 mg
- Percentage recovered [mean ± SD] ([1]; 200 mg, Day 1): 32.474 ± 12.749%
- Amount recovered [mean ± SD] ([1]; 200 mg, Day 3): 66.09 ± 8.74 mg
- Percentage recovered [mean ± SD] ([1]; 200 mg, Day 3): 33.044 ± 4.371%
- Amount recovered [mean ± SD] ([1]; 200 mg, Day 5): 75.76 ± 12.76 mg
- Percentage recovered [mean ± SD] ([1]; 200 mg, Day 5): 37.880 ± 6.381%
- Amount recovered [mean ± SD] ([1]; 300 mg, Day 1): 82.97 ± 35.69 mg
- Percentage recovered [mean ± SD] ([1]; 300 mg, Day 1): 27.656 ± 11.899%
- Amount recovered [mean ± SD] ([1]; 300 mg, Day 3): 92.22 ± 41.92 mg
- Percentage recovered [mean ± SD] ([1]; 300 mg, Day 3): 30.741 ± 13.972%
- Amount recovered [mean ± SD] ([1]; 300 mg, Day 5): 99.15 ± 34.40 mg
- Percentage recovered [mean ± SD] ([1]; 300 mg, Day 5): 33.050 ± 11.466%
- tolerated dose, single-dose study [2]: up to 75 mg/kg
- tolerated dose, single-dose study [3]: up to 800 mg/kg
- oral absorption and bioavailability [4]: well-absorbed and highly bioavailable
- tolerated dose, single-dose study [5]: up to 300 mg/kg
- EPO response vs placebo ([6]; doses up to 150 mg): not markedly different from placebo
- mean serum EPO C max ([6]; single dose 10 mg): 6.6 mIU/L
- mean serum EPO C max ([6]; single dose 300 mg): 79.9 mIU/L
- initiation of EPO rise after ZYAN1 administration ([6]; single dose, as early as): 6 h
- hemoglobin increase observed in most of the subjects ([6]; single dose, more consistent from 100 mg and above): > 0.5 gm%
- IC50 (PHD enzyme): 11.2 µM
- potential for cytochrome P450 (CYP)-mediated drug–drug interactions (cytochrome P450 (CYP)): minimal potential
- effective dose for inducing hematopoiesis (hemoglobin levels; alternate dosing pattern for a week): 15 mg/kg
- erythropoiesis / hemoglobin levels (hemoglobin levels; repeated dose model, nephrectomized rats and mice): robust increase in erythropoiesis, resulting in normalization of hemoglobin levels
- serum EPO levels (serum EPO levels): dose-related increase
- maximum tolerated dose (MTD) ([7]; 1-month toxicity study): 15 mg/kg
- no observed adverse effect level (NOAEL) ([7]; 28-day toxicity study): 5 mg/kg
- effect of acute and chronic kidney failure models on pharmacokinetics ([8]; rats vs normal control rats): did not alter the pharmacokinetics
- increase in the exposure after complete removal of both kidneys ([8]; rats): 2 fold
- Adverse events (Test) ([9]; MAD 150 mg panel): Headache, dizziness
- Adverse events (Test) ([9]; MAD 200 mg panel): Nausea, headache, dizziness, diarrhea, phlebitis
- Adverse events (Test) ([9]; MAD 300 mg panel): Supra ventricular extrasystoles, abdominal pain, diarrhea, contusion, back pain, dizziness, headache, nasal congestion, phlebitis
- Adverse events (Test) ([9]; MSD 100 mg panel (multiple dose)): Headache, dizziness
- severity of treatment-related AEs ([9]; part II (ZYAN1 and placebo subjects)): all grade 1 in severity, with the exception of dizziness in two subjects, which was classified as grade 2 in severity
- subjects with AEs possibly related to study treatment ([9]; part II, 16 AEs in 11 subjects, placebo 63%): 46%

From paper PMC5766731 (Clinical Pharmacokinetics, 2017)
